Results taken from ChEMBL document CHEMBL5724801, “EUbOPEN Chemogenomics Library - Multiplex” (2024).
Where “and” joins values, the source holds several entries; their conditions need not be identical. Equal entries are not always repeated.

test system: Fibroblast; test: Multiplex assay against human fibroblast; assay type: toxicity, cell-based; details: 12 h, 1 µM, compound concentration 1 uM
How it was run: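 Four dyes were applied at seeding to live cells: Hoechst33342, BioTracker Green Microtubule Cytoskeleton Dye, MitoTracker Red and Annexin V Alexa Fluor 680. Imaging after compound addition used a CQ1 microscope at 37°C and 5% CO2. CellPathfinder machine-learning gating then sorted cells into Hoechst high-intensity objects or normal cells, normal cells into healthy, pyknosed or fragmented nuclei, and pyknosed cells into mitotic or apoptotic, with tubulin, mitochondrial-mass and membrane-permeability phenotypes given as per cents of healthy-nucleus cells.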

Compound	Population Apoptotic (%)	Population Fragmented Nuclei (%)	Population Healthy Nuclei (%)	Population Hoechst High Intensity Objects (%)	Population Membrane Permeable-Phenotype (%)	Population Mitochondria Different-Phenotype (%)	Population Mitotic Cells (%)	Population Normal (%)	Population Pyknosed Nuclei (%)	Population Tubulin-Different-Phenotype (%)
O=C(CCCc1ccccc1)Nc1nc2ccccc2c(=O)s1	58% and 34%	9% and 19%	66% and 49%	2% and 3%	0% and 9%	4% and 7%	41% and 65%	97% and 96%	23% and 31%	34% and 35%
COCCn1c(C)c(C)s/c1=N\C(=O)C1C(C)(C)C1(C)C	43% and 40%	18% and 22%	69% and 57%	0% and 4%	0% and 1%	7% and 5%	56% and 60%	99% and 95%	11% and 19%	34% and 32%
O=C1N=C(NCc2cccs2)S/C1=C\c1ccc2ncccc2c1	15.79% and 17.07%		66.3% and 76.85%	0%	3.28% and 1.28%	4.92% and 6.41%	84.21% and 82.93%	100%	20.65% and 20.2%	6.56% and 12.82%
c1ccc2nc(N3CCNCC3)ccc2c1 [QUIPAZINE]	13.95% and 10%	15.05% and 6.28%	64.08% and 79.23%	0%	2.27% and 0.61%	9.09% and 6.71%	86.05% and 90%	100%	20.87% and 14.49%	9.09% and 19.51%

same assay, conditions: 12 h, 1 µM, compound concentration 1 uM

Compound	Total Cell Count
O=C(CCCc1ccccc1)Nc1nc2ccccc2c(=O)s1	127 and 135
COCCn1c(C)c(C)s/c1=N\C(=O)C1C(C)(C)C1(C)C	136 and 133
O=C1N=C(NCc2cccs2)S/C1=C\c1ccc2ncccc2c1	184 and 203
c1ccc2nc(N3CCNCC3)ccc2c1 [QUIPAZINE]	206 and 207

same assay, conditions: 12 h, 10 µM, compound concentration 10 uM

Compound	Population Apoptotic (%)	Population Fragmented Nuclei (%)	Population Healthy Nuclei (%)	Population Hoechst High Intensity Objects (%)	Population Mitotic Cells (%)	Population Normal (%)	Population Pyknosed Nuclei (%)	Population Tubulin-Different-Phenotype (%)	Total Cell Count	Population Mitochondria Different-Phenotype (%)
O=C(CCCc1ccccc1)Nc1nc2ccccc2c(=O)s1	51% and 31%	21% and 26%	58% and 38%	2% and 12%	48% and 68%	97% and 87%	20% and 35%	28% and 48%	147 and 133	
COCCn1c(C)c(C)s/c1=N\C(=O)C1C(C)(C)C1(C)C	64% and 37%	19% and 38%	59% and 40%	2% and 6%	35% and 62%	97% and 93%	20% and 21%	56% and 64%	167 and 120	14% and 8%
O=C1N=C(NCc2cccs2)S/C1=C\c1ccc2ncccc2c1	20.69% and 27.27%		61.15% and 75.14%	0%	79.31% and 72.73%	100%	18.47% and 18.23%	34.38% and 55.15%	157 and 181	25% and 16.91%
c1ccc2nc(N3CCNCC3)ccc2c1 [QUIPAZINE]		10.34% and 8.29%	70.94% and 74.63%	0%	94.74% and 74.29%	100%	18.72% and 17.07%	13.19% and 23.53%	203 and 205	

same assay, conditions: 12 h, 10 µM, compound concentration 10 uM

Compound	Population Membrane Permeable-Phenotype (%)
O=C1N=C(NCc2cccs2)S/C1=C\c1ccc2ncccc2c1	14.58% and 10.29%
c1ccc2nc(N3CCNCC3)ccc2c1 [QUIPAZINE]	3.47% and 5.23%

same assay, conditions: 24 h, 1 µM, compound concentration 1 uM

Compound	Population Apoptotic (%)	Population Fragmented Nuclei (%)	Population Healthy Nuclei (%)	Population Hoechst High Intensity Objects (%)	Population Membrane Permeable-Phenotype (%)	Population Mitochondria Different-Phenotype (%)	Population Mitotic Cells (%)	Population Normal (%)	Population Pyknosed Nuclei (%)	Population Tubulin-Different-Phenotype (%)
O=C(CCCc1ccccc1)Nc1nc2ccccc2c(=O)s1	50% and 42%	13% and 21%	68% and 51%	2% and 5%	0% and 4%	5% and 4%	50% and 57%	97% and 94%	18% and 26%	20% and 35%
COCCn1c(C)c(C)s/c1=N\C(=O)C1C(C)(C)C1(C)C	64% and 54%	15% and 28%	72% and 54%	2% and 3%	1% and 5%	5%	35% and 45%	97% and 96%	11% and 17%	38% and 37%
O=C1N=C(NCc2cccs2)S/C1=C\c1ccc2ncccc2c1	14.29% and 17.86%	10.34% and 5.09%	72.41% and 81.94%	0%	4.08% and 3.39%	5.44% and 3.39%	85.71% and 82.14%	100%	17.24% and 12.96%	7.48% and 19.77%
c1ccc2nc(N3CCNCC3)ccc2c1 [QUIPAZINE]	15.79% and 12%	7.37% and 6.28%	75.12% and 82.51%	0%	4.91% and 2.72%	6.75% and 7.61%	84.21% and 88%	100%	17.51% and 11.21%	11.04% and 17.93%

same assay, conditions: 24 h, 1 µM, compound concentration 1 uM

Compound	Total Cell Count
O=C(CCCc1ccccc1)Nc1nc2ccccc2c(=O)s1	147 and 131
COCCn1c(C)c(C)s/c1=N\C(=O)C1C(C)(C)C1(C)C	122 and 132
O=C1N=C(NCc2cccs2)S/C1=C\c1ccc2ncccc2c1	203 and 216
c1ccc2nc(N3CCNCC3)ccc2c1 [QUIPAZINE]	217 and 223

same assay, conditions: 24 h, 10 µM, compound concentration 10 uM

Compound	Population Apoptotic (%)	Population Fragmented Nuclei (%)	Population Healthy Nuclei (%)	Population Hoechst High Intensity Objects (%)	Population Membrane Permeable-Phenotype (%)	Population Mitotic Cells (%)	Population Normal (%)	Population Pyknosed Nuclei (%)	Total Cell Count	Population Mitochondria Different-Phenotype (%)
O=C(CCCc1ccccc1)Nc1nc2ccccc2c(=O)s1	46% and 53%	19% and 34%	60% and 39%	5%	0% and 18%	53% and 46%	94%	20% and 25%	135 and 134	
COCCn1c(C)c(C)s/c1=N\C(=O)C1C(C)(C)C1(C)C	68% and 33%	20% and 40%	59% and 36%	4% and 3%	0% and 11%	31% and 66%	95% and 96%	19% and 23%	154 and 120	15% and 19%
O=C1N=C(NCc2cccs2)S/C1=C\c1ccc2ncccc2c1	19.05% and 33.33%	12.93% and 9.6%	72.79% and 76.84%	0%	11.21% and 5.88%	80.95% and 66.67%	100%	14.29% and 13.56%	147 and 177	23.36% and 20.59%
c1ccc2nc(N3CCNCC3)ccc2c1 [QUIPAZINE]	17.65% and 35.71%	10.5% and 7.62%	73.97% and 79.82%	0%	3.7% and 3.37%	82.35% and 64.29%	100%	15.53% and 12.56%	219 and 223	3.09% and 6.74%

same assay, conditions: 24 h, 10 µM, compound concentration 10 uM

Compound	Population Tubulin-Different-Phenotype (%)
COCCn1c(C)c(C)s/c1=N\C(=O)C1C(C)(C)C1(C)C	61% and 66%
O=C1N=C(NCc2cccs2)S/C1=C\c1ccc2ncccc2c1	49.53% and 66.91%
c1ccc2nc(N3CCNCC3)ccc2c1 [QUIPAZINE]	16.05% and 25.84%

same assay, conditions: 48 h, 1 µM, compound concentration 1 uM

Compound	Population Apoptotic (%)	Population Fragmented Nuclei (%)	Population Healthy Nuclei (%)	Population Hoechst High Intensity Objects (%)	Population Membrane Permeable-Phenotype (%)	Population Mitochondria Different-Phenotype (%)	Population Mitotic Cells (%)	Population Normal (%)	Population Pyknosed Nuclei (%)	Population Tubulin-Different-Phenotype (%)
O=C(CCCc1ccccc1)Nc1nc2ccccc2c(=O)s1	59% and 42%	13% and 26%	66% and 58%	5% and 2%	1% and 4%	1% and 6%	40% and 57%	94% and 97%	19% and 15%	32% and 50%
COCCn1c(C)c(C)s/c1=N\C(=O)C1C(C)(C)C1(C)C	60%	23% and 31%	63% and 56%	4% and 7%	0% and 2%	4%	40%	95% and 92%	12% and 11%	43% and 45%
O=C1N=C(NCc2cccs2)S/C1=C\c1ccc2ncccc2c1	14.81% and 21.05%	8.85% and 4.11%	79.2% and 87.21%	0%	1.12% and 4.19%	8.38% and 5.76%	85.19% and 78.95%	100%	11.95% and 8.68%	6.7% and 19.37%
c1ccc2nc(N3CCNCC3)ccc2c1 [QUIPAZINE]	57.14% and 58.33%	12.6% and 5.91%	82.06% and 88.64%	0%	2.33% and 4.1%		42.86% and 41.67%	100%	5.34% and 5.45%	4.19% and 11.79%

same assay, conditions: 48 h, 1 µM, compound concentration 1 uM

Compound	Total Cell Count
O=C(CCCc1ccccc1)Nc1nc2ccccc2c(=O)s1	146 and 127
COCCn1c(C)c(C)s/c1=N\C(=O)C1C(C)(C)C1(C)C	123 and 140
O=C1N=C(NCc2cccs2)S/C1=C\c1ccc2ncccc2c1	226 and 219
c1ccc2nc(N3CCNCC3)ccc2c1 [QUIPAZINE]	262 and 220

same assay, conditions: 48 h, 10 µM, compound concentration 10 uM

Compound	Population Apoptotic (%)	Population Fragmented Nuclei (%)	Population Healthy Nuclei (%)	Population Hoechst High Intensity Objects (%)	Population Membrane Permeable-Phenotype (%)	Population Mitotic Cells (%)	Population Normal (%)	Population Pyknosed Nuclei (%)	Population Tubulin-Different-Phenotype (%)	Total Cell Count
O=C(CCCc1ccccc1)Nc1nc2ccccc2c(=O)s1	58% and 77%	19% and 40%	58% and 43%	2% and 5%	1% and 10%	41% and 22%	97% and 94%	22% and 16%	26% and 73%	143 and 119
COCCn1c(C)c(C)s/c1=N\C(=O)C1C(C)(C)C1(C)C	75% and 58%	23% and 49%	56% and 34%	7% and 8%	0% and 14%	25% and 41%	92% and 91%	20% and 16%	67% and 65%	151 and 111
O=C1N=C(NCc2cccs2)S/C1=C\c1ccc2ncccc2c1	44.44% and 38.89%	18.54% and 16.67%	75.5% and 74.24%	0%	2.63% and 12.24%	55.56% and 61.11%	100%	5.96% and 9.09%	47.37% and 63.95%	151 and 198
c1ccc2nc(N3CCNCC3)ccc2c1 [QUIPAZINE]	35.71% and 45%	10.74% and 6.5%	84.07% and 85.37%	0%	1.32% and 4.76%	64.29% and 55%	100%	5.19% and 8.13%		270 and 246

same assay, conditions: 48 h, 10 µM, compound concentration 10 uM

Compound	Population Mitochondria Different-Phenotype (%)
COCCn1c(C)c(C)s/c1=N\C(=O)C1C(C)(C)C1(C)C	22% and 11%
O=C1N=C(NCc2cccs2)S/C1=C\c1ccc2ncccc2c1	33.33% and 14.29%
c1ccc2nc(N3CCNCC3)ccc2c1 [QUIPAZINE]	6.61% and 0.48%
